Measurements: ChEMBL document CHEMBL1132160, “Structure-antiviral activity relationship in the series of pyrimidine and purine N-[2-(2-phosphonomethoxy)ethyl] nucleotide analogues. 1. Derivatives substituted at the carbon atoms of the base” (J Med Chem, 1999)
In brackets after ≈: the same amount, converted by molar mass.

Legend:
[1] = Inhibitory activity against murine sarcoma virus induced transformation of murine C3H/3T3 embryo fibroblasts; type: functional, Mus musculus
How it was run: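 Murine C3H/3T3 embryo fibroblasts were seeded at 5 × 10⁵ cells/mL. After 24 h they were infected with 80 focus-forming units of MSV for 90–120 min at 37 °C. The medium was then replaced with fresh medium containing various compound concentrations, and transformation was examined microscopically after 6 days.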

Human alphaherpesvirus 1 [2] = assay: Inhibition of herpes simplex virus type 1 (HSV-1) F strain; type: functional, organism-based
How it was run: (§1)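 Confluent E6SM cell cultures were inoculated with 100 CCID50 of virus and allowed 1 h for adsorption. Residual virus was then removed, and the cells were incubated with test compound at 400, 200, 100, ... μg/mL. Viral cytopathicity was scored once it reached completion in untreated infected controls.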

Human alphaherpesvirus 1 [3] = assay: Inhibitory activity against herpes simplex virus type 1 (HSV-1) KOS strain; type: functional, organism-based; how it was run: as §1
Human alphaherpesvirus 1 [4] = assay: Inhibitory activity against herpes simplex virus type 1 (HSV-1) McIntyre strain; type: functional, organism-based; how it was run: as §1
[5] = Inhibitory activity against herpes simplex virus type 2 (HSV-2) 196 strain; type: functional; how it was run: as §1
Human alphaherpesvirus 2 [6] = assay: Inhibitory activity against herpes simplex virus type 2 (HSV-2) Lyons strain; type: functional, organism-based; how it was run: as §1
Vaccinia virus [7] = assay: Inhibitory activity against vaccinia virus (VV).; type: functional, organism-based, Orthopoxvirus vaccinia
How it was run: (§2)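 Confluent E6SM cell cultures were inoculated with 100 CCID50 of virus and left for 1 h adsorption, then residual virus was removed. Cultures were incubated with test compound at serial concentrations (400, 200, 100, ... μg/mL). Virus-induced cytopathicity was scored once it reached completion in untreated infected control cultures.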

Cytomegalovirus [8] = assay: Inhibitory activity against cytomegalovirus (CMV) AD 169 strain; type: functional, organism-based; settings: Human betaherpesvirus 5
How it was run: (§3)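 HEL cell cultures, grown to confluence, received 100 CCID50 of virus. After 1 h adsorption, the inoculum was removed and the cultures were incubated with serial concentrations of compound (400, 200, 100, ... μg/mL).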

Cytomegalovirus [9] = assay: Inhibitory activity against cytomegalovirus (CMV) Davis strain; type: functional, organism-based; settings: Human betaherpesvirus 5; how it was run: as §3
[10] = test system: Human immunodeficiency virus 1; assay: Inhibitory activity of compound against human immunodeficiency virus type 1 (HIV-1) induced cytopathogenicity in MT-4 cells; type: functional, organism-based; settings: Human immunodeficiency virus 1, MT4
How it was run: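 Human MT-4 cells (~4 × 10⁵ cells/mL) were infected with 100 CCID50 of HIV-1 (IIIB)/mL and seeded into wells containing compound dilutions. After 5 days at 37 °C, viable cells were counted by trypan blue exclusion in a blood cell counting chamber.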

[11] = test system: Human immunodeficiency virus 2; assay: Inhibitory activity against human immunodeficiency virus type 2 (HIV-2) induced cytopathogenicity in MT-4 cells; type: functional, organism-based; settings: Human immunodeficiency virus 2, MT4
Human alphaherpesvirus 2 [12] = assay: Inhibitory activity against herpes simplex virus type 2 (HSV-2) G strain; type: functional, organism-based; how it was run: as §1
[13] = test system: Human immunodeficiency virus 1; assay: Inhibition of human immunodeficiency virus type 1 (HIV-1) induced cytopathogenicity in CEM cells; type: functional, organism-based; settings: Human immunodeficiency virus 1, CCRF-CEM
How it was run: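 CEM cells (~3 × 10⁵ cells/mL) were infected with 100 CCID50 of HIV-1 (IIIB)/mL and plated with dilutions of compound. After 4 days at 37 °C, giant cell formation was assessed microscopically.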

[14] = test system: Human immunodeficiency virus 2; assay: Inhibition of human immunodeficiency virus type 2 (HIV-2) induced cytopathogenicity in CEM cells; type: functional, organism-based; settings: Human immunodeficiency virus 2, CCRF-CEM
Vaccinia virus [15] = assay: Inhibitory activity against vaccinia virus (VV); type: functional, organism-based; settings: Orthopoxvirus vaccinia; how it was run: as §2
Human alphaherpesvirus 1 [16] = assay: Inhibitory activity against herpes simplex virus type 1 (HSV-1) F strain; type: functional, organism-based; how it was run: as §1
Human alphaherpesvirus 1 [17] = assay: Inhibitory activity against herpes simplex virus type 1 (HSV-1) KOS strain.; type: functional, organism-based; how it was run: as §1
Human alphaherpesvirus 1 [18] = assay: Iactivity against herpes simplex virus type 1 (HSV-1) McIntyre strain.; type: functional, organism-based; how it was run: as §1
Human alphaherpesvirus 2 [19] = assay: Inhibitory activity against herpes simplex virus type 2 (HSV-2) 196 strain.; type: functional, organism-based; how it was run: as §1
Human alphaherpesvirus 2 [20] = assay: Inhibitory activity against herpes simplex virus type 2 (HSV-2) G strain.; type: functional, organism-based; how it was run: as §1
E6SM = assay: Inhibitory activity against herpes simplex virus type 2 (HSV-2) Lyons strain.; type: functional, cell-based, Homo sapiens; how it was run: as §1
Human alphaherpesvirus 1 [21] = assay: Inhibitory activity against herpes simplex virus type 1 thymidine kinase (HSV-1 TK-) VMW 1837 strain.

SMILES	EC50 [1]	EC50 (Human alphaherpesvirus 1 [2])	EC50 (Human alphaherpesvirus 1 [3])	EC50 (Human alphaherpesvirus 1 [4])	EC50 [5]	EC50 (Human alphaherpesvirus 2 [6])	EC50 (Vaccinia virus [7])	EC50 (Cytomegalovirus [8])	EC50 (Cytomegalovirus [9])	EC50 [10]	EC50 [11]	EC50 (Human alphaherpesvirus 2 [12])	EC50 (Vaccinia virus [15])	EC50 (Human alphaherpesvirus 1 [16])	EC50 (Human alphaherpesvirus 1 [17])	EC50 (Human alphaherpesvirus 1 [18])	EC50 (Human alphaherpesvirus 2 [19])	EC50 (Human alphaherpesvirus 2 [20])	EC50 (E6SM)	EC50 (Human alphaherpesvirus 1 [21])	further results
Nc1nccc(OCCOCP(=O)(O)O)n1	2.33 µg/mL (≈ 9.35 µM)	> 200 µg/mL	> 200 µg/mL	300 µg/mL (≈ 1200 µM)	> 200 µg/mL	300 µg/mL (≈ 1200 µM)	Not Active	> 100 µg/mL	> 100 µg/mL	> 100 µg/mL	> 100 µg/mL	> 200 µg/mL									
Nc1nc(N)c2nc(Br)n(CCOCP(=O)(O)O)c2n1	2.43 µg/mL (≈ 6.62 µM)	7 µg/mL (≈ 19.1 µM)	20 µg/mL (≈ 54.5 µM)	20 µg/mL (≈ 54.5 µM)	70 µg/mL (≈ 191 µM)	20 µg/mL (≈ 54.5 µM)		8 µg/mL (≈ 21.8 µM)	12 µg/mL (≈ 32.7 µM)			20 µg/mL (≈ 54.5 µM)	300 µg/mL (≈ 817 µM)								EC50 [13]: > 100 µg/mL; EC50 [14]: > 100 µg/mL
CC(C)OP(=O)(COCCn1cnc2c(N)nc(N)nc21)OC(C)C		240 µg/mL (≈ 645 µM)	240 µg/mL (≈ 645 µM)	89 µg/mL (≈ 239 µM)	240 µg/mL (≈ 645 µM)	240 µg/mL (≈ 645 µM)		2 µg/mL (≈ 5.37 µM)	2 µg/mL (≈ 5.37 µM)	> 100 µg/mL		> 400 µg/mL									EC50 [13]: > 100 µg/mL
Nc1ncc2ncn(CCOCP(=O)(O)O)c2n1	0.1 µg/mL (≈ 0.366 µM)	20 µg/mL (≈ 73.2 µM)	70 µg/mL (≈ 256 µM)	20 µg/mL (≈ 73.2 µM)	150 µg/mL (≈ 549 µM)	70 µg/mL (≈ 256 µM)	Not Active	> 100 µg/mL	> 100 µg/mL	40.9 µg/mL (≈ 150 µM)	50 µg/mL (≈ 183 µM)	400 µg/mL (≈ 1460 µM)									
Nc1nc(Cl)nc2c1ncn2CCOCP(=O)(O)O	18.2 µg/mL (≈ 59.2 µM)							88 µg/mL (≈ 286 µM)	85 µg/mL (≈ 276 µM)	> 100 µg/mL	> 100 µg/mL		> 40 µg/mL	Not Active	Not Active	Not Active	Not Active	Not Active	Not Active	Not Active	
CC(C)OP(=O)(COCCn1cnc2c(Cl)nc(N)nc21)OC(C)C	> 100 µg/mL						Not Active	40 µg/mL (≈ 102 µM)	10 µg/mL (≈ 25.5 µM)	> 100 µg/mL	> 100 µg/mL			Not Active	Not Active	Not Active	Not Active	Not Active	Not Active	Not Active	
Nc1cnn(CCOCP(=O)(O)O)c(=O)n1	> 100 µg/mL							> 100 µg/mL	> 100 µg/mL	> 100 µg/mL	> 100 µg/mL			Not Active	Not Active	Not Active	Not Active	Not Active	Not Active	Not Active	
CC(C)CCCCCOP(=O)(O)COCCn1cnc2c(O)nc(N)nc21		240 µg/mL (≈ 598 µM)	240 µg/mL (≈ 598 µM)	240 µg/mL (≈ 598 µM)	240 µg/mL (≈ 598 µM)	240 µg/mL (≈ 598 µM)		> 50 µg/mL	> 50 µg/mL	> 100 µg/mL	> 100 µg/mL	240 µg/mL (≈ 598 µM)									
CCOP(=O)(O)COCCn1cnc2c(O)nc(N)nc21	0.24 µg/mL (≈ 0.757 µM)	2 µg/mL (≈ 6.3 µM)	2 µg/mL (≈ 6.3 µM)	2 µg/mL (≈ 6.3 µM)	2 µg/mL (≈ 6.3 µM)	2 µg/mL (≈ 6.3 µM)		0.15 µg/mL (≈ 0.473 µM)	0.15 µg/mL (≈ 0.473 µM)	2.6 µg/mL (≈ 8.2 µM)		0.7 µg/mL (≈ 2.21 µM)	20 µg/mL (≈ 63 µM)								
